Results taken from ChEMBL document CHEMBL5230083, “Novel 2, 5-diketopiperazine derivatives as potent selective histone deacetylase 6 inhibitors: Rational design, synthesis and antiproliferative activity” (Eur J Med Chem, 2020).
Blank lines part the entries; values can stand above or below the compound they belong to.

Experiments:
LOX IMVI = test: Antiproliferative activity against human LOX IMVI cells assessed as cell growth at 10 uM incubated for 48 hrs by SRB assay relative to control; assay type: functional; details: read-out: Activity
In short: (§1)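 Single-concentration screen at 10 μM run by NCI on its NCI-60 human tumour panel (blood, lung, colon, CNS, melanoma, ovary, kidney, prostate, breast), following the NCI-60 published methodology. Read-out is growth percent relative to untreated cells.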

Histone deacetylase 8 = target: T1, Histone deacetylase 8 (Homo sapiens, UniProt Q9BY41); test: Inhibition of HDAC8 (unknown origin) using Fluor de lys as substrate by fluorescence based analysis
T1 sequence (Q9BY41 whole entry): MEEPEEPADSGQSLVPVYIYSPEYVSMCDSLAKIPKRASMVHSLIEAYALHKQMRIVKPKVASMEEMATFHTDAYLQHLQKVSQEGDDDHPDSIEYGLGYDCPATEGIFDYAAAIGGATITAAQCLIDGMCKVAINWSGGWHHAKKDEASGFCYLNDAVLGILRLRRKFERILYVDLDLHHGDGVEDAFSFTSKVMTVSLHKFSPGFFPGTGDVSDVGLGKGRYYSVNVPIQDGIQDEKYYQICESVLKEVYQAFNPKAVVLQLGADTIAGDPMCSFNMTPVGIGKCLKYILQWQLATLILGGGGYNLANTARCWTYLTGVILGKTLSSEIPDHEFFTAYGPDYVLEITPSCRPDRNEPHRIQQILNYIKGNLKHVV

BT-549 = test: Antiproliferative activity against human BT-549 cells assessed as cell growth at 10 uM incubated for 48 hrs by SRB assay relative to control; assay type: functional; details: read-out: Activity; in short: as §1
SK-MEL-28 = test: Antiproliferative activity against human SK-MEL-28 cells assessed as cell growth at 10 uM incubated for 48 hrs by SRB assay relative to control; assay type: functional; details: read-out: Activity; in short: as §1
NCI-H522 = test: Antiproliferative activity against human NCI-H522 cells assessed as cell growth at 10 uM incubated for 48 hrs by SRB assay relative to control; assay type: functional; details: read-out: Activity; in short: as §1
K562 = test: Antiproliferative activity against human K562 cells assessed as cell growth at 10 uM incubated for 48 hrs by SRB assay relative to control; assay type: functional; details: read-out: Activity; in short: as §1
HOP-62 = test: Antiproliferative activity against human HOP-62 cells assessed as cell growth at 10 uM incubated for 48 hrs by SRB assay relative to control; assay type: functional; details: read-out: Activity; in short: as §1
IGROV-1 = test: Antiproliferative activity against human IGROV-1 cells assessed as cell growth at 10 uM incubated for 48 hrs by SRB assay relative to control; assay type: functional; details: read-out: Activity; in short: as §1
HCT-15 = test: Antiproliferative activity against human HCT-15 cells assessed as cell growth at 10 uM incubated for 48 hrs by SRB assay relative to control; assay type: functional; details: read-out: Activity; in short: as §1
Hs-578T = test: Antiproliferative activity against human Hs-578T cells assessed as cell growth at 10 uM incubated for 48 hrs by SRB assay relative to control; assay type: functional; details: read-out: Activity; in short: as §1
U-251 = test: Antiproliferative activity against human U-251 cells assessed as cell growth at 10 uM incubated for 48 hrs by SRB assay relative to control; assay type: functional; details: read-out: Activity
In short: (§2)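 NCI-60 single-dose screen: compounds tested at 10 μM, and growth percent of each cell line calculated. The full method follows the NCI DTP protocol.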

RPMI-8226 = test: cells; assay type: functional, cell-based; details: Homo sapiens, RPMI-8226, 72 h
A498 = test: Antiproliferative activity against human A498 cells assessed as cell growth at 10 uM incubated for 48 hrs by SRB assay relative to control; assay type: functional; details: read-out: Activity; in short: as §1
DU-145 = test: Antiproliferative activity against human DU-145 cells assessed as cell growth at 10 uM incubated for 48 hrs by SRB assay relative to control; assay type: functional; details: read-out: Activity; in short: as §1
[1] = Cytotoxicity against human HS5 cells assessed as inhibition of cell growth incubated for 72 hrs by alamar blue assay; assay type: toxicity, cell-based
In short: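 Cells were grown in IMDM with 20% FBS and penicillin/streptomycin at 37 °C in 5% CO2. Drug-treated cells were incubated 72 h. Alamar blue (1 mM solution) was then added for 5–6 h, and fluorescence read at 530/590 nm.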

MCF7 = test: Antiproliferative activity against human MCF7 cells assessed as cell growth at 10 uM incubated for 48 hrs by SRB assay relative to control; assay type: functional; details: read-out: Activity; in short: as §1
M14 = test: Antiproliferative activity against human M14 cells assessed as cell growth at 10 uM incubated for 48 hrs by SRB assay relative to control; assay type: functional; details: read-out: Activity; in short: as §1
SN12C = test: Antiproliferative activity against human SN12C cells assessed as cell growth at 10 uM incubated for 48 hrs by SRB assay relative to control; assay type: functional; details: read-out: Activity; in short: as §2
786-0 = test: Antiproliferative activity against human 786-0 cells assessed as cell growth at 10 uM incubated for 48 hrs by SRB assay relative to control; assay type: functional; details: read-out: Activity; in short: as §1
Malme-3M = test: Antiproliferative activity against human Malme-3M cells assessed as cell growth at 10 uM incubated for 48 hrs by SRB assay relative to control; assay type: functional; details: read-out: Activity; in short: as §1
NCI-H322M = test: Antiproliferative activity against human NCI-H322M cells assessed as cell growth at 10 uM incubated for 48 hrs by SRB assay relative to control; assay type: functional; details: read-out: Activity; in short: as §1
U-266 = test: cells; assay type: functional, cell-based; details: Homo sapiens, U-266, 72 h
A549 = test: Antiproliferative activity against human A549 cells assessed as cell growth at 10 uM incubated for 48 hrs by SRB assay relative to control; assay type: functional; details: read-out: Activity; in short: as §1
Histone deacetylase 1 = Histone deacetylase 1 (Homo sapiens, UniProt Q13547); test: Inhibition of HDAC1 (unknown origin) using Fluor de lys as substrate by fluorescence based analysis
Sequence of Histone deacetylase 1 (Q13547 whole entry): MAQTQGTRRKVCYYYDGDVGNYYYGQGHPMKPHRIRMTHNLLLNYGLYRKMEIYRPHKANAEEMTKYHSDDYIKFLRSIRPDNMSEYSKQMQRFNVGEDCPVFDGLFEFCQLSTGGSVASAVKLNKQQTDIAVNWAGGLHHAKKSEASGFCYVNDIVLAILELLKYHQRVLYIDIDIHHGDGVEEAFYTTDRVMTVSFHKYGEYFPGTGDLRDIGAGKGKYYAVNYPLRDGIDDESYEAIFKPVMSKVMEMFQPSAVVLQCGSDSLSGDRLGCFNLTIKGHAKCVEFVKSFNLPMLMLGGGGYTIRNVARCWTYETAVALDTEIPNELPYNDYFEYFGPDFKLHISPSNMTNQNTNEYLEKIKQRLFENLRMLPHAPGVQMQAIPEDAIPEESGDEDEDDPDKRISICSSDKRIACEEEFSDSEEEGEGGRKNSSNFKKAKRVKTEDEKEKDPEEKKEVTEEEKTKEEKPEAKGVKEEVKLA

COLO 205 = test: Antiproliferative activity against human COLO 205 cells assessed as cell growth at 10 uM incubated for 48 hrs by SRB assay relative to control; assay type: functional; details: read-out: Activity; in short: as §1
SK-MEL-5 = test: Antiproliferative activity against human SK-MEL-5 cells assessed as cell growth at 10 uM incubated for 48 hrs by SRB assay relative to control; assay type: functional; details: read-out: Activity; in short: as §2
OVCAR-3 = test: Antiproliferative activity against human OVCAR-3 cells assessed as cell growth at 10 uM incubated for 48 hrs by SRB assay relative to control; assay type: functional; details: read-out: Activity; in short: as §1
SK-OV-3 = test: Antiproliferative activity against human SK-OV-3 cells assessed as cell growth at 10 uM incubated for 48 hrs by SRB assay relative to control; assay type: functional; details: read-out: Activity; in short: as §2
HL-60 = test: Antiproliferative activity against human HL-60 cells assessed as cell growth at 10 uM incubated for 48 hrs by SRB assay relative to control; assay type: functional; details: read-out: Activity; in short: as §1
SNB-19 = test: Antiproliferative activity against human SNB-19 cells assessed as cell growth at 10 uM incubated for 48 hrs by SRB assay relative to control; assay type: functional; details: read-out: Activity; in short: as §2
NCI-H460 = test: Antiproliferative activity against human NCI-H460 cells assessed as cell growth at 10 uM incubated for 48 hrs by SRB assay relative to control; assay type: functional; details: read-out: Activity; in short: as §1
SF-539 = test: Antiproliferative activity against human SF-539 cells assessed as cell growth at 10 uM incubated for 48 hrs by SRB assay relative to control; assay type: functional; details: read-out: Activity; in short: as §1
OVCAR-5 = test: Antiproliferative activity against human OVCAR-5 cells assessed as cell growth at 10 uM incubated for 48 hrs by SRB assay relative to control; assay type: functional; details: read-out: Activity; in short: as §1

IC50 (Histone deacetylase 8): 0.513 µM | IC50 (RPMI-8226): 33.2 µM | IC50 (U-266): 43.2 µM | IC50 (Histone deacetylase 1): 8.02 µM
SMILES: O=C1CN(Cc2ccc(C(=O)NO)cc2)C(=O)[C@@H](Cc2c[nH]c3ccccc23)N1
growth at 10 µM (LOX IMVI): 106% | growth at 10 µM (BT-549): 98.2% | growth at 10 µM (SK-MEL-28): 110% | growth at 10 µM (NCI-H522): 96.7% | growth at 10 µM (K562): 100% | growth at 10 µM (HOP-62): 102% | growth at 10 µM (IGROV-1): 101% | growth at 10 µM (HCT-15): 103% | growth at 10 µM (Hs-578T): 104% | growth at 10 µM (U-251): 96.7% | growth at 10 µM (A498): 85% | growth at 10 µM (DU-145): 107% | IC50 at 72 hrs [1]: > 100 µM | growth at 10 µM (MCF7): 96.7% | growth at 10 µM (M14): 94.2% | growth at 10 µM (SN12C): 100% | growth at 10 µM (786-0): 83% | growth at 10 µM (Malme-3M): 94.6% | growth at 10 µM (NCI-H322M): 99.1% | growth at 10 µM (A549): 96.6% | growth at 10 µM (COLO 205): 120% | growth at 10 µM (SK-MEL-5): 108% | growth at 10 µM (OVCAR-3): 104% | growth at 10 µM (SK-OV-3): 96.5% | growth at 10 µM (HL-60): 126% | growth at 10 µM (SNB-19): 96.8% | growth at 10 µM (NCI-H460): 104% | growth at 10 µM (SF-539): 107% | growth at 10 µM (OVCAR-5): 107%

IC50 (Histone deacetylase 8): 0.145 µM | IC50 (RPMI-8226): 11.7 µM | IC50 (U-266): 25.9 µM | IC50 (Histone deacetylase 1): 9.64 µM
SMILES: O=C(NO)c1ccc(CN2CC(=O)N(Cc3ccccc3)[C@H](Cc3ccccc3)C2=O)cc1
growth at 10 µM (LOX IMVI): 93.2% | growth at 10 µM (BT-549): 103% | growth at 10 µM (SK-MEL-28): 95.4% | growth at 10 µM (NCI-H522): 69.8% | growth at 10 µM (K562): 76.4% | growth at 10 µM (HOP-62): 87.8% | growth at 10 µM (IGROV-1): 89% | growth at 10 µM (HCT-15): 74.3% | growth at 10 µM (Hs-578T): 82% | growth at 10 µM (U-251): 81.3% | growth at 10 µM (A498): 67.4% | growth at 10 µM (DU-145): 87% | IC50 at 72 hrs [1]: > 100 µM | growth at 10 µM (MCF7): 82.9% | growth at 10 µM (M14): 90.4% | growth at 10 µM (SN12C): 96.6% | growth at 10 µM (786-0): 94.8% | growth at 10 µM (Malme-3M): 77.1% | growth at 10 µM (NCI-H322M): 89.5% | growth at 10 µM (A549): 95.1% | growth at 10 µM (COLO 205): 89.2% | growth at 10 µM (SK-MEL-5): 96.7% | growth at 10 µM (OVCAR-3): 79.7% | growth at 10 µM (SK-OV-3): 90.4% | growth at 10 µM (HL-60): 102% | growth at 10 µM (SNB-19): 85.4% | growth at 10 µM (NCI-H460): 81.6% | growth at 10 µM (SF-539): 87.3% | growth at 10 µM (OVCAR-5): 97.8%
